Screening results (PubChem BioAssay)
The full list was thinned out, with hits kept by preference.
N-glyco inh = blocks N-linked glycosylation in D54 reporter cells; actives 0.23% (n = 360,000); D54 ERlucT glycosylation luciferase reporter, 24 h; percent of 100 nM tunicamycin response; reporter increase, % at 12.5 µM; AID 588692;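 active = mean luciferase reporter signal, scaled so untreated is 0 and the glycosylation-blocking control 100, at or above a set limit in every replicate; inconclusive = mean reaches the limit but not every replicate does; inactive = mean below the limit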;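 also: luciferase carries N-glycosylation sites so blocking glycosylation raises the light; 0% = median of neutral control wells and 100% = median of 100 nM tunicamycin wells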
T cell HTS = modulates CD8 T cell binding to vesicles; actives 0.068% (n = 330,000); 2C CD8+ T cell-vesicle binding, flow cytometry; active compounds read low; response (vesicle binding), % at 7 µM;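 active = response, share of CD8 T cells binding vesicles, and their 90th percentile fluorescence all below set limits, cut at about 80% in these data, passing the limit was not always enough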;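 also: values below 100% mean blocked vesicle binding to the CD8+ T cells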
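Test system: purified 2C TCR transgenic mouse naive CD8+ T cells. Probe or stimulus: QL9-peptide-loaded Drosophila micro-vesicles bearing Ld, ICAM-1 and B7-1. Incubation: binding step 1.5 h, 37 °C, antibody labelling 20 min, ice. Measured by: flow cytometry of vesicle-bound cells.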
ALR inh = inhibitors of human sulfhydryl oxidase ALR. actives 3.8% (n = 290,000). inhibition, % (no concentration beside the values). purified ALR, DTT oxidation, H2O2 HRP-luminol luminescence;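 active = mean replicate inhibition above about 79%, with every replicate also reaching it, limit read from the data; inconclusive = only one of the two criteria met; inactive = mean below limit and not every replicate reaching it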
Target sequence (P55789 whole entry, looked up): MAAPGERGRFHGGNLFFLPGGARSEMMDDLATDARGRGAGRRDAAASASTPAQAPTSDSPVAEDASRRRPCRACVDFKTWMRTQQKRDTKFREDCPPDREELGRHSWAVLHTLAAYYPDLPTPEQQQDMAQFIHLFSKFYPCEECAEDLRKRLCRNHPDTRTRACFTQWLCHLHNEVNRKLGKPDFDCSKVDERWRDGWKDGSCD
The depositor's hits bear a star; i = inactive; ? = inconclusive; / = not tested or not shown.

SMILES | N-glyco inh | T cell HTS | ALR inh
COc1ccc(-c2nc(CC(=O)O)cs2)cc1OC | / | 316 | 1
CCc1ccc(/C=C/C(=O)c2cc(Br)ccc(=O)c2O)cc1 | 6 | 271 | 36
FC(F)(F)c1nnc2c(Sc3ccccc3)nc3ccccc3n12 | 9 | 432 | -3
CSc1c(-c2ccccn2)c(N)nn1C(=O)C1CC1 | 1 | i | /
Cc1ccc(S(=O)(=O)N2[C@H](c3cccc(Cl)c3)CC(=O)[C@@H]3CN(S(=O)(=O)c4ccccc4C)[C@H](c4ccc(Cl)cc4)C[C@@H]32)cc1 | -15 | / | /
O=C(Nc1ccccc1N1CCCCC1)c1ccccc1F | 2 | 294 | 38
COc1ccc(C(C)(C)NC(=O)C2CCC(=O)N(CCCN3CCCC3=O)C2)cc1 (stereo not given) | 3 | 198 | -9
CC(C)NC(=O)c1ccccc1NC(=O)Cc1ccc(Br)cc1 | -1 | 166 | 3
COCCNc1nnc(SCC(=O)NC(=O)c2ccccc2OC)s1 | -1 | 209 | 0
O=C1CSC(c2ccccc2[N+](=O)[O-])N1c1cccc(F)c1 (stereo not given) | 2 | 128 | 99*
COc1ccc(-c2cc(C(=O)N3CCCC(C(F)(F)F)C3)c3ccccc3n2)cc1OC (stereo not given) | 0 | 451 | /
S=c1[nH]c(-c2ccc(Cl)cc2)cs1 | 5 | 272 | 97*
O=C(CSC1=NS(=O)(=O)c2cc(Cl)ccc2N1)Nc1cccc(F)c1 | 4 | 337 | 98*
CC(C)CC(=O)N1CCN(C(=O)c2ccc(-c3ccccc3)cc2)CC1 | -4 | 237 | -4
Cc1c(O)ccc(NS(=O)(=O)c2ccccc2)c1C | 1 | 275 | 99*
O=C1NC[C@H](Cc2ccc(O)cc2)N(C[C@H]2CCCN2C[C@H](Cc2ccc(O)cc2)N2C[C@H](Cc3ccc(O)cc3)N(CCc3ccccc3)C(=O)C2=O)C1=O | 5 | / | /
Cc1cc(NC(=O)CSc2cc(C)c3ccccc3n2)no1 | -1 | 171 | -6
CCOc1ccc(C2C(C(=O)c3ccc(C)o3)=C(O)C(=O)N2c2cc(C)on2)cc1OC (stereo not given) | 4 | 200 | 3
CCOC(=O)c1c(C)[nH]c2ccc(O)cc12 | 2 | 426 | 34
Oc1ccc(Cl)cc1Nc1nc(NCC2CCCO2)c2ccccc2n1 (stereo not given) | 3 | 532 | 10
Cc1ccc(Nc2nc3ccccc3c(=O)[nH]2)cc1C | 0 | 234 | 8
Cc1[nH]c2ccccc2c1SCC(=O)N1CCCCC1 | -1 | 474 | ?
CC(C)(C)OC(=O)NCc1ccc(CNC(=O)c2nc[nH]c2C(=O)N2CCN(C(=O)OC(C)(C)C)CC2)cc1 | -3 | 90 | 4
COc1cccc(-c2nc(CS(=O)(=O)CC(=O)NC3CCCCC3C)c(C)o2)c1 (stereo not given) | 2 | 402 | 93*
CCOC(=O)N1CCC(NC(=O)C2CCCN(Cc3nc(-c4cccc(Cl)c4)oc3C)C2)CC1 (stereo not given) | -4 | 185 | -3
SMILES | N-glyco inh | T cell HTS | ALR inh
O=C(/C=C/c1ccccc1F)c1cccc([N+](=O)[O-])c1 | -1 | 126 | 9
COc1cc(/C=C/C(=O)Nc2ccc(C(C)=O)cc2)cc(OC)c1OC | 3 | 433 | -6
Cc1ccc(SCc2nc3ncccn3c2Br)cc1 | -1 | 449 | /
COc1ccc(N=Cc2nc(-c3ccco3)oc2O)cc1 | 2 | 593 | 92*
O=C(Nc1nc2c(s1)CCc1ccccc1-2)c1cccs1 | 2 | 156 | -25
COc1cc2c3c(c1)C(C)CC(C)(C)N3C(=O)C2=O (stereo not given) | 0 | 231 | -75
CCCc1cc(=O)[nH]c(SCC(=O)N2CCN(c3ccccc3)CC2)n1 | -1 | / | 33
CC(=O)Nc1ccc(NC(=O)C(C)Sc2nnc(-c3cccs3)o2)cc1 (stereo not given) | -1 | 341 | -4
O=C(NC(=S)NCc1ccccc1)c1ccccc1 | 0 | 309 | 0
COc1ccc(C(=O)CSc2nnc(-c3cc4ccccc4cc3O)n2Cc2ccco2)cc1 | 33* | 306 | /
CCc1c(O)nc(SCc2nc3ccccc3c(=O)[nH]2)[nH]c1=O | 1 | 148 | 98*
CCCC(=O)OCCNc1cc(Sc2nccn2C)c2nonc2c1[N+](=O)[O-] | 2 | 174 | 97*
CC1(C)Nc2ccccc2N(CCC(=O)N2CCOCC2)C1=O | 3 | 161 | /
CCOC(=O)c1c(S(=O)(=O)Nc2ccc(C)cn2)c(C)n(C)c1C | 1 | 386 | -2
CCN(CC)S(=O)(=O)c1ccc(S(=O)(=O)N(CC(=O)Nc2ccccc2)CC2CCCO2)cc1 (stereo not given) | -1 | 197 | 98*
CCN(CC)c1ccc(NC(=S)NC(=O)C2CCC2)cc1 | -1 | 261 | 99*
COc1cccc(N2CCN(C(=O)CN(C)S(=O)(=O)c3ccc4c(c3)c(=O)n(C)c(=O)n4C)CC2)c1 | 1 | 195 | 41
O=C(Nc1nc2ccc(S(=O)(=O)N3CCCCC3)cc2s1)c1cccnc1 | 1 | / | 2
COc1ccc(N(C)S(=O)(=O)c2cccc(C(=O)Nc3cccc(C(=O)NC4CC4)c3)c2)cc1 | -2 | 212 | 94*
COc1ccc(OC)c(NC(=O)CCN2CCCCC2)c1 | 4 | 76* | /
CCN1C[C@@H]2[C@@H]3C(=O)N(C)C(=O)[C@@H]3[C@](C)(C1=O)N2C(=O)c1ccc(C(F)(F)F)cc1 | 3 | / | /
O=C1c2ccccc2C(Nc2ccccc2)N1c1cccnc1 (stereo not given) | 0 | 176 | -17
COc1ccc(N2CCN(C(CNC(=O)c3ccco3)c3ccco3)CC2)cc1 (stereo not given) | -1 | 608 | 91*
CN1CCN(CCCNC(=O)c2cc3c(-c4ccc(Cl)cc4)nn(C)c3s2)CC1 | 3 | 498 | /
c1ccc2c(c1)CNc1ccccc1-2 | -1 | / | /
SMILES | N-glyco inh | T cell HTS | ALR inh
CCN(CCNC(=O)Cn1c(=O)sc2ccccc21)c1ccccc1 | -3 | 551 | 98*
CC1Cc2nc(SCC(=O)NCCc3ccccc3)n(C)c(=O)c2S1 (stereo not given) | 2 | 859 | /
COc1ccc(-c2nc(CS(=O)CC(=O)NCc3ccc(C)cc3)c(C)o2)cc1OC (stereo not given) | 3 | 251 | 99*
O=C(NCCN1CCN(C(=O)c2cccc(OC(F)F)c2)CC1)c1cccc(OC(F)F)c1 | 1 | 870 | -5
O=C(CSCc1ccc(F)cc1)NC1CCCC1 | -1 | 311 | -4
CCN(CC)c1ccc(NC(=O)OC)cc1 | 0 | 248 | 91*
COC(=O)c1ccc(CSc2nc3sc(C(=O)O)c(C)c3c(=O)[nH]2)cc1 | / | 260 | -73
CC(C)c1ccc(NC(=O)C2(C)Cc3c(-c4ccc(N(C)C)cc4)ccnc3O2)cc1 (stereo not given) | 2 | / | /
CCN1CCN(Cc2ccc(NC(=O)Nc3ccccc3)cc2)CC1 | -16 | 284 | 60
CCN1C(=O)/C(=C2/Sc3ccccc3N2CC)S/C1=N\c1ncn[nH]1 | -1 | 226 | 98*
CCOC(=O)C1=C(C)NC(C)=C(C(=O)OCC)C1C(=O)OCC(=O)N1CCOCC1 | 1 | 149 | -1
Cc1cccc(C(=O)Nc2cccc(C(=O)N3CCOCC3)c2)c1 | 0 | 394 | -6
CCN1CCN(c2cc(C)c3cc(NC(=O)CCC(=O)N4CCN(c5ccccc5OC)CC4)ccc3n2)CC1 | -3 | 304 | 48
Cc1cc(C)n2cc(CSCc3ccco3)nc2n1 | 0 | 200 | /
Cn1c(N)c(C(=O)COC(=O)c2cc(S(=O)(=O)N3CCOCC3)ccc2F)c(=O)n(C)c1=O | 50* | 149 | 0
CC(C)c1c(O)nc(SCC(=O)Nc2ccc3c(c2)CCC3)[nH]c1=O | 3 | 194 | 99*
CCC(=O)N(c1nnc(SCC(=O)NN2C(=O)NC3(CCCCC3)C2=O)s1)C1CC1 | -1 | 478 | 22
